# Results from different studies.
# Target: Calcium/calmodulin-dependent protein kinase type II subunit gamma (CAMK2G, Homo sapiens, UniProt Q13555)
Structure (SMILES),effect on,mode,method,concentration,endpoint,value
Cc1ccc(C(=O)NCc2ccsc2)cc1C#Cc1cn(C(C)C)c2ncnc(N)c12,enzyme activity,inhibitor,,1 µM,activity vs control,101%
CC(C)c1ccc(NC(=O)c2cccs2)c(-c2nc3ccccc3[nH]c2=O)c1,enzyme activity,inhibitor,,1 µM,activity vs control,100%
O=C(NC[C@@H]1[C@H]2CN(C(=O)OCc3cc(C(F)(F)F)cc(C(F)(F)F)c3)C[C@@H]12)c1ccc2[nH]nnc2c1,cell-free assay,,competition with immobilised ligand,1 µM,remaining binding,85%
CCN(CC)c1ccc(C2=NNC(=O)CC2C)cc1[N+](=O)[O-] (centres unmarked),enzyme activity,inhibitor,,10 µM,remaining activity,119%
CNCc1ccccc1-c1csc([C@H](C)Nc2nc(C)nc3cc(OC)c(OC)cc23)c1,cell-free assay,,competition with immobilised ligand,1 µM,remaining binding,90%
CC/C(=N\NC(=O)NCc1cccc(O)c1)c1ccc(O)c(C)c1O,enzyme activity,inhibitor,,0.1 µM,inhibition,-5.1%
CN([C@@H]1CCc2c(CC(=O)O)c3cc(S(C)(=O)=O)ccc3n2C1)S(=O)(=O)c1ccc(F)cc1,cell-free assay,,competition with immobilised ligand,1 µM,remaining binding,100%
Cc1cc(NC(=O)c2cccc3cc(-c4cccc5[nH]nc(N)c45)ccc23)ccc1F,enzyme activity,inhibitor,,0.1 µM,activity vs control,106%
Cc1ccc(NC(=O)c2ccc(C)c(C(F)(F)F)c2)cc1C#Cc1nn(C2CCC(O)CC2)c2ncnc(N)c12 (centres unmarked),cell-free assay,,,10 µM,remaining signal,90%
N#CCCc1ccc2c(c1)-c1[nH]c3ccc([N+](=O)[O-])cc3c1CC(=O)N2,cell-free assay,,,0.5 µM,remaining signal,66%
CC(C)(O)[C@H]1CC[C@H](Nc2ccc3ncc(-c4cccc(C(F)(F)F)c4)n3n2)CC1,enzyme activity,inhibitor,,1 µM,remaining activity,95.1%
O=C(Nc1cnn(-c2csc(C(=O)NC3COC3)c2)c1)Nc1c(F)cccc1Cl,enzyme activity,inhibitor,,5 µM,remaining activity,90.1%
CS(=O)(=O)c1cc(C2(NC(=O)c3cncc4c3cnn4-c3ccc(F)cc3)CC2)ccn1,cell-free assay,,competition with immobilised ligand,1 µM,remaining binding,72%
CN1CC(Oc2cnc(C#N)cc2-c2ccn3nc(NC(=O)C4CC4)cc3c2)C1,enzyme activity,inhibitor,,1 µM,inhibition,10%
CNC(=O)c1cc(Oc2ccc(NC(=O)Nc3ccc(Cl)c(C(F)(F)F)c3)cc2)ccn1,cell-free assay,,,0.3 µM,inhibition,51%
Cc1cnc(NC2CCOCC2)nc1-n1cnc(C(=O)NC(CN)c2cc(F)cc(Cl)c2)c1 (centres unmarked),enzyme activity,inhibitor,radiometric,1 µM,remaining activity,88%
O=c1nc(-c2ccccn2)sc2ccccc12,binding,,competition with immobilised ligand,1 µM,remaining binding,96%
C#Cc1cccc(Nc2ncnc3cc(OCCOC)c(OCCOC)cc23)c1,cell-free assay,,,0.5 µM,remaining signal,115%
CC(C)(C)c1nc2c(s1)c1nc(N)ncc1c1ccc(NS(=O)(=O)c3c(F)cccc3F)c(F)c12,enzyme activity,inhibitor,radiometric,1 µM,remaining activity,118%
Cc1nc(Cc2cccc(C(F)(F)F)c2)sc1-c1ccc(C(N)=O)nc1,cell-free assay,,competition with immobilised ligand,1 µM,remaining binding,93%
